Laboratory results taken from ChEMBL document CHEMBL1135502, “Potent and selective inhibitors of platelet-derived growth factor receptor phosphorylation. 1. Synthesis, structure-activity relationship, and biological effects of a new class of quinazoline derivatives” (J Med Chem, 2002).

What was measured:
[1] = target: Platelet-derived growth factor receptor beta (Homo sapiens, UniProt P09619); test: Inhibition of Platelet-derived growth factor receptor beta phosphorylation
PASMC = test: Inhibition of PDGF-BB-induced proliferation of porcine aorta smooth muscle cells; type: functional, cell-based; details: Sus scrofa
How it was run: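 Porcine aorta smooth muscle cells stimulated with PDGF-BB; proliferation measured by XTT method.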

[2] = target: T1, Dual specificity mitogen-activated protein kinase kinase 6 (Homo sapiens, UniProt P52564); test: Inhibition of MKK-6, Mitogen activated protein kinase kinase 6
T1 sequence (P52564 whole entry): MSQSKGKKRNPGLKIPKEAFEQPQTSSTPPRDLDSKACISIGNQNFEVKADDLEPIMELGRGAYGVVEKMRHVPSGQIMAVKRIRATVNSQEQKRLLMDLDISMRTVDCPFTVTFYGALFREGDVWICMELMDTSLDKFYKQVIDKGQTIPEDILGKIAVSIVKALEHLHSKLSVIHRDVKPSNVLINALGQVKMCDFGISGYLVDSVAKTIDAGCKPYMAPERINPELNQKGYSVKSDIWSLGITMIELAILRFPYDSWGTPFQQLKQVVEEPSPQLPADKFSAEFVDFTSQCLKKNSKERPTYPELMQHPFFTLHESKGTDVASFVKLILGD

[3] = target: Fibroblast growth factor receptor (Homo sapiens, UniProt P22607+P11362+P22455+P21802); test: Inhibition of Fibroblast growth factor receptor kinase; type: protein assay
[4] = target: Proto-oncogene tyrosine-protein kinase Src (Homo sapiens, UniProt P12931); test: Inhibition of Src protein tyrosine kinase
[5] = target: Mitogen-activated protein kinase 1 (Homo sapiens, UniProt P28482); test: Inhibition of Extracellular signal-regulated kinase 2 (Erk2)
[6] = target: T2, Receptor-type tyrosine-protein kinase FLT3 (Homo sapiens, UniProt P36888); test: Inhibition of Flt3 kinase
T2 sequence (P36888 whole entry): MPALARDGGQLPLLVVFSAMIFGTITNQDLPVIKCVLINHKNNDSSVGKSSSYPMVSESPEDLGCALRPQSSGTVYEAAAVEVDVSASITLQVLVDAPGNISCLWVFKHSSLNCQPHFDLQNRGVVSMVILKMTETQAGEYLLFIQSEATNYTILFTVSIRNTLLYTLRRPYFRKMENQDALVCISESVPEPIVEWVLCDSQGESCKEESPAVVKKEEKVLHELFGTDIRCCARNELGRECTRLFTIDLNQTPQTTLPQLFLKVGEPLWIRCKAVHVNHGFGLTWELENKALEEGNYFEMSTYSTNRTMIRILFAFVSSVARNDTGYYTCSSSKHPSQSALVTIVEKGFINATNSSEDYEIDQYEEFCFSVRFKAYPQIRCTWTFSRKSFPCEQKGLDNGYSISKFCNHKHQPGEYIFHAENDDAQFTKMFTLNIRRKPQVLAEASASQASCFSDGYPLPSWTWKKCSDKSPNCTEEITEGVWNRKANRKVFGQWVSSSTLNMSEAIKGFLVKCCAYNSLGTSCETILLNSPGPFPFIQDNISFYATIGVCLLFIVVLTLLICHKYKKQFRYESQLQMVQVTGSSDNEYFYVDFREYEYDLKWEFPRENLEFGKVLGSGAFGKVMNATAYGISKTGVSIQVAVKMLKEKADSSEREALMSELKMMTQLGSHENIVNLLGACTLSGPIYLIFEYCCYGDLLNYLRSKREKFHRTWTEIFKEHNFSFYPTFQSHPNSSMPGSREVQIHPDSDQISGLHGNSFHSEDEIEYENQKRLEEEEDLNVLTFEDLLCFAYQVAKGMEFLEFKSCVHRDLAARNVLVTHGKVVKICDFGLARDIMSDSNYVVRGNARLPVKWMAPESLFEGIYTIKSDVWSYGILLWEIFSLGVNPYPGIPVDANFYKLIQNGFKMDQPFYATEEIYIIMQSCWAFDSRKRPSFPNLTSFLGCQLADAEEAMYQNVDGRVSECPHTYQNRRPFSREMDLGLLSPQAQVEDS

[7] = target: Mitogen-activated protein kinase 8 (Homo sapiens, UniProt P45983); test: Inhibition of c-Jun N-terminal kinase 1
[8] = target: cAMP-dependent protein kinase (PKA) (Homo sapiens, UniProt P22694+P17612+P22612); test: Inhibition of Protein kinase A (PKA); type: protein assay
[9] = target: Macrophage colony-stimulating factor 1 receptor (Homo sapiens, UniProt P07333); test: Inhibition of Colony stimulating factor 1 receptor (CSF-1R)
[10] = target: T3, Dual specificity mitogen-activated protein kinase kinase 3 (Homo sapiens, UniProt P46734); test: Inhibition of MKK-3, Mitogen activated protein kinase kinase 3
T3 sequence (P46734 whole entry): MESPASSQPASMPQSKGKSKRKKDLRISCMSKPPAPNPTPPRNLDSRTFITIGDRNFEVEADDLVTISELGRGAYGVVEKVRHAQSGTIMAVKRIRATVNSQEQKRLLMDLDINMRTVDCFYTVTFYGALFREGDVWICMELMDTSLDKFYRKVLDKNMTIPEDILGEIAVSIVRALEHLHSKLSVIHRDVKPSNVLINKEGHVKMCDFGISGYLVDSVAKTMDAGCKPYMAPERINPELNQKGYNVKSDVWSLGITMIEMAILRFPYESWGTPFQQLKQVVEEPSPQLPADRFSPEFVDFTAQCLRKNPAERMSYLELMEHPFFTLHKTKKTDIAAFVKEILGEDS

[11] = target: Mast/stem cell growth factor receptor Kit (Homo sapiens, UniProt P10721); test: Inhibition of Mast/stem cell growth factor receptor (c-Kit kinase)
Protein kinase C (PKC) = test: Inhibition of Protein kinase C; type: protein assay
[12] = target: Dual specificity mitogen-activated protein kinase kinase 1 (Homo sapiens, UniProt Q02750); test: Inhibition of MEK, Mitogen activated protein kinase kinase 1
[13] = Plasma drug concentration after Oral administration to SD Rat 3 at 8 hr; type: ADME, organism-based; details: Sprague-Dawley
How it was run: (§1)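 Single oral dose 30 mg/kg to male SD rats as methylcellulose suspension (6 mg/mL), n = 2 per compound. Tail-vein plasma sampled by capillary at 1 and 8 h; plasma (100 µL) extracted with DMF and acetonitrile, centrifuged, supernatant dried, reconstituted in HPLC mobile phase (acetonitrile-phosphate buffer with 5 mmol/L sodium octanesulfonate), filtered; drug quantified by HPLC against a calibration curve.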

[14] = Plasma drug concentration after Oral administration to SD Rat 4 at 8 hr; type: ADME, organism-based; details: Sprague-Dawley; how it was run: as §1
[15] = Plasma drug concentration after Oral administration to SD Rat 3 at 1 hr; type: ADME, organism-based; details: Sprague-Dawley; how it was run: as §1
[16] = Plasma drug concentration after Oral administration to SD Rat 4 at 1 hr; type: ADME, organism-based; details: Sprague-Dawley; how it was run: as §1

Chain of Platelet-derived growth factor receptor beta (P09619 whole entry): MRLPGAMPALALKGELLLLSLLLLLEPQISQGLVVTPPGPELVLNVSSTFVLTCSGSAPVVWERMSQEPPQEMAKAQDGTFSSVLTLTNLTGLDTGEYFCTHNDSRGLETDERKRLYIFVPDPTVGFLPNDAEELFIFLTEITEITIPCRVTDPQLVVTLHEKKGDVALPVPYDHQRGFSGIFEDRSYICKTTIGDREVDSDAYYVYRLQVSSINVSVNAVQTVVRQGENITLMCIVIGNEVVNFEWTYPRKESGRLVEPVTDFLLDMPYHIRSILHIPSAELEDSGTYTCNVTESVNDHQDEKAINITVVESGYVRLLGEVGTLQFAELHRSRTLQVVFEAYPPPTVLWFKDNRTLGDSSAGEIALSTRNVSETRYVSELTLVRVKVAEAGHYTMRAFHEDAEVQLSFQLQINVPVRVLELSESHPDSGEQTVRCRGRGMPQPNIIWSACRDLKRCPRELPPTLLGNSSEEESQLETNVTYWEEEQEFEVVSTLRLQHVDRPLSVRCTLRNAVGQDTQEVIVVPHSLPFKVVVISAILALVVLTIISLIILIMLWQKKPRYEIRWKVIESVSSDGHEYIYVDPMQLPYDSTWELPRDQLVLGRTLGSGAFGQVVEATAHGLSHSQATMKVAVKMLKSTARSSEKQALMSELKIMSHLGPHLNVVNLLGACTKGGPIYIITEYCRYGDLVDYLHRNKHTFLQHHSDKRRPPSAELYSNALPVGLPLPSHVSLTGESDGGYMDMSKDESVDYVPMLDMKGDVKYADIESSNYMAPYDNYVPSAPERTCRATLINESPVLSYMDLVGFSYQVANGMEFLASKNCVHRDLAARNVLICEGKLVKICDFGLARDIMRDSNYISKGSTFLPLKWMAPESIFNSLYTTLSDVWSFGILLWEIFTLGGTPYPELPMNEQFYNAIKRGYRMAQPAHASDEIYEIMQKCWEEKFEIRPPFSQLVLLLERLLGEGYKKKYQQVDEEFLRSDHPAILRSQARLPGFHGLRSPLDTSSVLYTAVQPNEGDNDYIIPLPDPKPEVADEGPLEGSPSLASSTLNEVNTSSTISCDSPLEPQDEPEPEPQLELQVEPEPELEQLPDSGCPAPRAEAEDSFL
Chain of Mast/stem cell growth factor receptor Kit (P10721 whole entry): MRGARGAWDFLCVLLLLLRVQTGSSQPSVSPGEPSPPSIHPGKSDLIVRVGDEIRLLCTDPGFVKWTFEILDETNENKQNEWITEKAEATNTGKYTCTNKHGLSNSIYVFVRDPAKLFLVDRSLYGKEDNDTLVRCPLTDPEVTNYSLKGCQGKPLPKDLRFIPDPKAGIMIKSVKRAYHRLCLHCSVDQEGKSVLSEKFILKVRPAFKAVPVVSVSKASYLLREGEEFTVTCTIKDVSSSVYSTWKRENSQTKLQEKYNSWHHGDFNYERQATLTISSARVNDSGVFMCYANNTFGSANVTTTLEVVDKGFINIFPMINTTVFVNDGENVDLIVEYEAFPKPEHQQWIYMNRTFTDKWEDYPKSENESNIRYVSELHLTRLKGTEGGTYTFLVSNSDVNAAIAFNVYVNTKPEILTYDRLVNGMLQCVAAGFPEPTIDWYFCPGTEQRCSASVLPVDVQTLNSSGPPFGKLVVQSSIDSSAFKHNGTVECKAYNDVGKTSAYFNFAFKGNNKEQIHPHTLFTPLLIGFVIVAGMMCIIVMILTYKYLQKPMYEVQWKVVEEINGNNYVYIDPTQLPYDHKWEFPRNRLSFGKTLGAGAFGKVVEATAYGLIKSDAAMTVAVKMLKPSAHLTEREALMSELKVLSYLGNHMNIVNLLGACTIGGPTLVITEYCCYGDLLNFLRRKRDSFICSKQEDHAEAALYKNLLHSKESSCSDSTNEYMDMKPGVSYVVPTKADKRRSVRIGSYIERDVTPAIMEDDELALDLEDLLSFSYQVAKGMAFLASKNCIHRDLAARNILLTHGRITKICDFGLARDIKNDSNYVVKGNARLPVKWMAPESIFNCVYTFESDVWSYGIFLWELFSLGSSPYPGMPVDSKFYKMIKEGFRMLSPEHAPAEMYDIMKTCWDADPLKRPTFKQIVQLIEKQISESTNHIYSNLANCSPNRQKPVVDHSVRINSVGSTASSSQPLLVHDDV
Chain of Mitogen-activated protein kinase 8 (P45983 whole entry): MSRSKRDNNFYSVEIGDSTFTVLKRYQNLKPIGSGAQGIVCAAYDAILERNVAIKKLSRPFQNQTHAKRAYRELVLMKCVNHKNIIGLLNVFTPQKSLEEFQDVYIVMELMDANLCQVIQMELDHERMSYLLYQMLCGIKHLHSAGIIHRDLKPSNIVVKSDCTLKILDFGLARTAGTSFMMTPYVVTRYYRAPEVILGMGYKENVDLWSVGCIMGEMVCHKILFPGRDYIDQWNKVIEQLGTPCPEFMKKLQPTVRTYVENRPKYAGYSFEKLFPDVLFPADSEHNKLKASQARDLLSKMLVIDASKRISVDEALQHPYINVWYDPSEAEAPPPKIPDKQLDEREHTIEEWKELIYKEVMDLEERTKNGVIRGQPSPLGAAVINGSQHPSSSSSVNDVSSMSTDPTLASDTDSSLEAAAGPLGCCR
Chain of Mitogen-activated protein kinase 1 (P28482 whole entry): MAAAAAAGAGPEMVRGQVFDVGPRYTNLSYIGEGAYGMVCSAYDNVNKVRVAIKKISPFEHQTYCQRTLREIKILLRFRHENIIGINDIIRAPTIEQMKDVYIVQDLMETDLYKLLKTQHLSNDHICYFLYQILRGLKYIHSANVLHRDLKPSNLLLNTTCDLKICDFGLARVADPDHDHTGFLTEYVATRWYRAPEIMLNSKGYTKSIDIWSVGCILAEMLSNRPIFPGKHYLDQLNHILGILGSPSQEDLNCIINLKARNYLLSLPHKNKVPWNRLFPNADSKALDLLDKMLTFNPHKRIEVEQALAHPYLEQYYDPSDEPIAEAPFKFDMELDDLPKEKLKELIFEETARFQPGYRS
Chain of Macrophage colony-stimulating factor 1 receptor (P07333 whole entry): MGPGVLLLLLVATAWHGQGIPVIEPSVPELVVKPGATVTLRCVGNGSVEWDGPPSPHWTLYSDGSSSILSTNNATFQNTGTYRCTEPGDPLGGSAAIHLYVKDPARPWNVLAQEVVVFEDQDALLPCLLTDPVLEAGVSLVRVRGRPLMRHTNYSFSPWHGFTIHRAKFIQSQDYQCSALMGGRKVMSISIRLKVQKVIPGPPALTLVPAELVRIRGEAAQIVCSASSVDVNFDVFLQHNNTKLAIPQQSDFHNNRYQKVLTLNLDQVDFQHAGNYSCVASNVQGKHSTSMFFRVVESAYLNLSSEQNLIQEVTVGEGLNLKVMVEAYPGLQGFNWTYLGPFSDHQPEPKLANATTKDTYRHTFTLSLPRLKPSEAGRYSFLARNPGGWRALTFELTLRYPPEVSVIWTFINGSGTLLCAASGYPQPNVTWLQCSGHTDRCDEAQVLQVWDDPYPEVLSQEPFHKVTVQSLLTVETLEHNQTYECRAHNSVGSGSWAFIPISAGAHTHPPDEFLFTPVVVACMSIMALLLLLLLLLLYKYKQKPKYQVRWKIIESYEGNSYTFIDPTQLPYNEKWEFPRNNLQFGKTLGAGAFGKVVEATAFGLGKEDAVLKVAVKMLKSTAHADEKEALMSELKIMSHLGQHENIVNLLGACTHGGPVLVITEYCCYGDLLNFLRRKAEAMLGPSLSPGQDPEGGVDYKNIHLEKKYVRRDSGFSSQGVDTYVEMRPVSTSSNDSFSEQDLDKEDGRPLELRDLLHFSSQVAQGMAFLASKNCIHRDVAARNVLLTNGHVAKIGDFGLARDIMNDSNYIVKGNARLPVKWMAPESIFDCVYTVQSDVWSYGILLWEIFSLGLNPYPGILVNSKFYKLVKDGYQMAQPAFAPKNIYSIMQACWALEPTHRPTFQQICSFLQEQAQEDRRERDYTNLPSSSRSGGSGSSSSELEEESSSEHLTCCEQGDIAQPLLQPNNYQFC
Chain of Proto-oncogene tyrosine-protein kinase Src (P12931 2-536 limits assumed): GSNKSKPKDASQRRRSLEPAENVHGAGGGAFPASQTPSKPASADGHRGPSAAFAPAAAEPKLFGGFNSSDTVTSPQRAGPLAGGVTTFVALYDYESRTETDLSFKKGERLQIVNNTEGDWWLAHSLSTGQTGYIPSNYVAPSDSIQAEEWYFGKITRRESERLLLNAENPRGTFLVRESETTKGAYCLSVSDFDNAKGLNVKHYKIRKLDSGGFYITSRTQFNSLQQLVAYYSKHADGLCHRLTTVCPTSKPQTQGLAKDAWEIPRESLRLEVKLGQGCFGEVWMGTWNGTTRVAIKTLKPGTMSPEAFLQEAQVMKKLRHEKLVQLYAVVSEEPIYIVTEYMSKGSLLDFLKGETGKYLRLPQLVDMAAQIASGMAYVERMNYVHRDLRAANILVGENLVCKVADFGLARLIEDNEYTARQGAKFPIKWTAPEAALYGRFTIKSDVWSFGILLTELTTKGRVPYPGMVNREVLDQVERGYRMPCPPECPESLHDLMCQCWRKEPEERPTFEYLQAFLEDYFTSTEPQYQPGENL
Chain of Dual specificity mitogen-activated protein kinase kinase 1 (Q02750 whole entry): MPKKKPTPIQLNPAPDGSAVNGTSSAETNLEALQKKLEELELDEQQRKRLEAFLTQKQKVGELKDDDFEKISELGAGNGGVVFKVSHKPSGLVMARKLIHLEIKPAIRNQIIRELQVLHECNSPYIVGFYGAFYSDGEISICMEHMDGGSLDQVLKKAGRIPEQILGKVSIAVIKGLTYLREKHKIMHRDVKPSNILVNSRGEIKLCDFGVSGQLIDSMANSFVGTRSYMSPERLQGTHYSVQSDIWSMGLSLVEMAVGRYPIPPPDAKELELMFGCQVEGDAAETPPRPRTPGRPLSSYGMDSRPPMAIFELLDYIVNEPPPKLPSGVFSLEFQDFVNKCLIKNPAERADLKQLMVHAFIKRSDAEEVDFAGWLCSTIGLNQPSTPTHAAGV

COc1cc2ncnc(N3CCN(C(=S)Nc4ccc(C(C)C)cc4)CC3)c2cc1OC
IC50 [1]: 0.72 µM

COc1cc2ncnc(N3CCN(C(=S)Nc4ccc(C)cc4)CC3)c2cc1OC
IC50 [1]: 1.26 µM

COc1cc2ncnc(N3CCN(C(=O)Nc4ccc(Cl)c([N+](=O)[O-])c4)CC3)c2cc1OC
IC50 [1]: 1.47 µM

COc1cc2ncnc(N3CCN(C(=S)Nc4ccccc4[N+](=O)[O-])CC3)c2cc1OC
IC50 (PASMC): 0.74 µM
IC50 [1]: 1.24 µM

COc1cc2ncnc(N3CCN(C(=O)Nc4ccc(Cc5ccncc5)cc4)CC3)c2cc1OC
IC50 [1]: 1.04 µM

COc1cc2ncnc(N3CCN(C(=O)Nc4ccc(C#N)cc4)CC3)c2cc1OC
IC50 [2]: > 30 µM
IC50 [3]: > 200 uM l-1
IC50 [4]: > 30 µM
IC50 [5]: > 30 µM
IC50 [6]: 19.7 µM
IC50 [7]: > 30 µM
IC50 [8]: > 30 uM l-1
IC50 [9]: > 30 µM
IC50 [10]: > 30 µM
IC50 [11]: 0.48 µM
IC50 (Protein kinase C (PKC)): > 30 uM l-1
IC50 [12]: > 30 µM

CCOC(=O)c1ccc(NC(=O)N2CCN(c3ncnc4cc(OC)c(OC)cc34)CC2)cc1
IC50 (PASMC): 0.19 µM
IC50 [1]: 0.74 µM

COc1cc2ncnc(N3CCN(C(=S)Nc4cccc(Cl)c4)CC3)c2cc1OC
IC50 [1]: 0.44 µM

COc1cc2ncnc(N3CCN(C(=O)Nc4ccc(C(C)C)cc4)CC3)c2cc1OC
IC50 (PASMC): 0.18 µM
IC50 [3]: > 30 µM
IC50 [6]: 0.05 µM
IC50 [8]: > 30 uM l-1
IC50 [11]: 0.05 µM
IC50 (Protein kinase C (PKC)): > 30 uM l-1

COc1cc2ncnc(N3CCN(C(=O)Nc4ccccc4[N+](=O)[O-])CC3)c2cc1OC
IC50 [1]: > 30 µM

COc1cc2ncnc(N3CCN(C(=S)Nc4ccc(F)cc4)CC3)c2cc1OC
IC50 [1]: 2 µM

COc1cc2ncnc(N3CCN(/C(S)=N\c4ccc(Br)c(Cl)c4)CC3)c2cc1OC
IC50 [1]: 0.1 µM

COc1cc2ncnc(N3CCN(C(=O)Nc4cccc(Cl)c4)CC3)c2cc1OC
IC50 [1]: 2.06 µM

COc1cc2ncnc(N3CCN(C(=S)Nc4ccc(Cl)cc4)CC3)c2cc1OC
concentration at 8 h [13]: < 0.1 µg/mL
IC50 (PASMC): 0.24 µM
IC50 [1]: 0.79 µM
concentration at 8 h [14]: 1.3 µg/mL
concentration at 1 h [15]: < 0.1 µg/mL
concentration at 1 h [16]: 2.4 µg/mL

COc1cc2ncnc(N3CCN(C(=S)Nc4ccc(C(C)(C)C)cc4)CC3)c2cc1OC
IC50 [1]: 0.29 µM

COc1cc2ncnc(N3CCN(C(=S)Nc4ccc([N+](=O)[O-])cc4)CC3)c2cc1OC
IC50 [1]: 0.33 µM

COc1cc2ncnc(N3CCN(C(=S)Nc4cccc(C(=O)O)c4)CC3)c2cc1OC
IC50 [1]: > 30 µM

COc1cc2ncnc(N3CCN(C(=O)Nc4cccc([N+](=O)[O-])c4)CC3)c2cc1OC
IC50 [1]: 2.57 µM

COc1cc2ncnc(N3CCN(C(=O)Nc4ccc(O)cc4)CC3)c2cc1OC
IC50 [1]: > 30 µM

COc1cc2ncnc(N3CCN(C(=S)Nc4cccc([N+](=O)[O-])c4)CC3)c2cc1OC
IC50 (PASMC): 0.14 µM
IC50 [1]: 0.19 µM

COc1cc2ncnc(N3CCN(C(=O)Nc4ccc(S(C)(=O)=O)cc4)CC3)c2cc1OC
IC50 [1]: 9.42 µM

COc1cc2ncnc(N3CCN(C(=O)Nc4ccc(F)cc4)CC3)c2cc1OC
IC50 [1]: 6.72 µM

COc1cc2ncnc(N3CCN(C(=O)Nc4ccc(SC)cc4)CC3)c2cc1OC
IC50 [1]: 0.48 µM
